Measured values from EPA's CvTdb concentration-time database.

What was measured:
[1] = test system: Rat; experiment: concentration in brain after dosing; details: 864 h; dosed: Perfluorooctane Sulfonate; 20 mg/kg; oral; Male; Harlan Sprague Dawley
[2] = test system: Rat; experiment: concentration in kidney after dosing; details: 6 h; dosed: Perfluorooctane Sulfonate; 2 mg/kg; oral; Female; Harlan Sprague Dawley
[3] = test system: Rat; experiment: concentration in liver after dosing; details: 24 h; dosed: Perfluorooctane Sulfonate; 2 mg/kg; oral; Female; Harlan Sprague Dawley
[4] = test system: Rat; experiment: concentration in kidney after dosing; details: 3360 h; dosed: Perfluorooctane Sulfonate; 2 mg/kg; oral; Female; Harlan Sprague Dawley
[5] = test system: Rat; experiment: concentration in kidney after dosing; details: 24 h; dosed: Perfluorooctane Sulfonate; 2 mg/kg; oral; Female; Harlan Sprague Dawley
[6] = test system: Rat; experiment: concentration in plasma after dosing; details: 6 h; dosed: Perfluorooctane Sulfonate; 2 mg/kg; oral; Female; Harlan Sprague Dawley
[7] = test system: Rat; experiment: concentration in plasma after dosing; details: dosed: Perfluorooctane Sulfonate, 2 mg/kg, iv, Male, F344
[8] = test system: Rat; experiment: concentration in plasma after dosing; details: 2 h; dosed: Gemfibrozil; 100 mg/kg; oral; Male; Sprague-Dawley
[9] = test system: Rat; experiment: concentration in plasma after dosing; details: 4 h; dosed: Gemfibrozil; 100 mg/kg; oral; Male; Sprague-Dawley
[10] = test system: Rat; experiment: concentration in plasma after dosing; details: 15 h; dosed: Gemfibrozil; 50 mg/kg; oral; Male; Sprague-Dawley
[11] = test system: Rat; experiment: concentration in plasma after dosing; details: 24 h; dosed: Gemfibrozil; 100 mg/kg; oral; Male; Sprague-Dawley
[12] = test system: Rat; experiment: concentration in plasma after dosing; details: 6 h; dosed: Gemfibrozil; 100 mg/kg; oral; Male; Sprague-Dawley
[13] = test system: Rat; experiment: concentration in plasma after dosing; details: 1 h; dosed: Perfluorohexanoic Acid; 40 mg/kg; iv; Male; F344
[14] = test system: Rat; experiment: concentration in kidney after dosing; details: 1 h; dosed: Perfluorohexanoic Acid; 80 mg/kg; oral; Female; Harlan Sprague Dawley
[15] = test system: Rat; experiment: concentration in kidney after dosing; details: 0.5 h; dosed: Perfluorohexanoic Acid; 80 mg/kg; oral; Male; Harlan Sprague Dawley
[16] = test system: Rat; experiment: concentration in kidney after dosing; details: 1 h; dosed: Perfluorohexanoic Acid; 80 mg/kg; oral; Female; Harlan Sprague Dawley; remark: listed apart in the source
[17] = test system: Rat; experiment: concentration in liver after dosing; details: 0.5 h; dosed: Perfluorohexanoic Acid; 80 mg/kg; oral; Male; Harlan Sprague Dawley
[18] = test system: Rat; experiment: concentration in kidney after dosing; details: 12 h; dosed: Perfluorohexanoic Acid; 80 mg/kg; oral; Male; Harlan Sprague Dawley
[19] = test system: Rat; experiment: concentration in kidney after dosing; details: 1 h; dosed: Perfluorohexanoic Acid; 80 mg/kg; oral; Male; Harlan Sprague Dawley
[20] = test system: human; experiment: concentration in expired air after dosing; details: dosed: trichloroethylene, 100 ppm, inhalation, duration: 4 hr, person
Procedure, shortened: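 Data points giving concentration or amount against time came from published in vivo toxicokinetic studies and from two structured collections. PubMed searching, classifier screening and manual review located the studies. Most points were digitised from plot screenshots using WebPlotDigitizer, the rest were copied from tables, and all keep their reported units.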

[21] = test system: Rat; experiment: concentration in liver after dosing; details: 12 h; dosed: Fluorotelomer alcohol 8+2; 24 mg/kg; oral; Male; Harlan Sprague Dawley
[22] = test system: Rat; experiment: concentration in plasma after dosing; details: 5 min; dosed: 678-39-7; 12 mg/kg; iv; Male; F344
[23] = test system: Rat; experiment: concentration in plasma after dosing; details: dosed: 678-39-7, 12 mg/kg, iv, Male, F344
[24] = test system: Rat; experiment: concentration in brain after dosing; details: 0.5 h; dosed: Fluorotelomer alcohol 8+2; 24 mg/kg; oral; Male; Harlan Sprague Dawley
[25] = test system: Rat; experiment: concentration in plasma after dosing; details: 192 h; dosed: 678-39-7; 40 mg/kg; iv; Male; F344
[26] = test system: Rat; experiment: concentration in kidney after dosing; details: 12 h; dosed: Fluorotelomer alcohol 8+2; 80 mg/kg; oral; Female; Harlan Sprague Dawley
[27] = test system: Rat; experiment: concentration in kidney after dosing; details: 0.5 h; dosed: Fluorotelomer alcohol 8+2; 80 mg/kg; oral; Female; Harlan Sprague Dawley
[28] = test system: Rat; experiment: concentration in plasma after dosing; details: dosed: 678-39-7, 40 mg/kg, iv, Male, F344
[29] = test system: Rat; experiment: concentration in brain after dosing; details: 0.5 h; dosed: 2-Methyltetrahydrofuran; 40 mg/kg; iv; Female; Harlan Sprague Dawley
[30] = test system: Rat; experiment: concentration in brain after dosing; details: 0.5 h; dosed: 2-Methyltetrahydrofuran; 40 mg/kg; iv; Female; Harlan Sprague Dawley; remark: listed apart in the source
[31] = test system: Rat; experiment: concentration in brain after dosing; details: 7 min; dosed: 2-Methyltetrahydrofuran; 40 mg/kg; iv; Male; Harlan Sprague Dawley
[32] = test system: Rat; experiment: concentration in plasma after dosing; details: 4 h; dosed: 2-Methyltetrahydrofuran; 40 mg/kg; iv; Female; Harlan Sprague Dawley
[33] = test system: Rat; experiment: concentration in brain after dosing; details: 4 h; dosed: 2-Methyltetrahydrofuran; 40 mg/kg; iv; Female; Harlan Sprague Dawley
[34] = test system: Rat; experiment: concentration in plasma after dosing; details: 4 h; dosed: 2-Methyltetrahydrofuran; 40 mg/kg; iv; Male; Harlan Sprague Dawley
[35] = test system: Rat; experiment: concentration in brain after dosing; details: 4 h; dosed: 2-Methyltetrahydrofuran; 40 mg/kg; iv; Male; Harlan Sprague Dawley
[36] = test system: Rat; experiment: concentration in brain after dosing; details: 0.75 h; dosed: 2-Methyltetrahydrofuran; 40 mg/kg; iv; Male; Harlan Sprague Dawley
[37] = test system: Rat; experiment: concentration in brain after dosing; details: 2 h; dosed: 2-Methyltetrahydrofuran; 40 mg/kg; iv; Male; Harlan Sprague Dawley
[38] = test system: Rat; experiment: concentration in plasma after dosing; details: 0.5 h; dosed: 2-Methyltetrahydrofuran; 40 mg/kg; iv; Female; Harlan Sprague Dawley
[39] = test system: Rat; experiment: concentration in plasma after dosing; details: 7 min; dosed: 2-Methyltetrahydrofuran; 40 mg/kg; iv; Male; Harlan Sprague Dawley

O=S(=O)([O-])C(F)(F)C(F)(F)C(F)(F)C(F)(F)C(F)(F)C(F)(F)C(F)(F)C(F)(F)F [Perfluorooctane Sulfonate]
Details	concentration in brain [ng/g]	concentration in kidney [ng/g]	concentration in liver [ng/g]	concentration in plasma [ng/mL]
[1]	2330	–	–	–
[2]	–	9250	–	–
[3]	–	–	23800	–
[4]	–	1110	–	–
[5]	–	9700	–	–
[6]	–	–	–	4580

[7]
Details	concentration in plasma [ng/mL]
12 h	5170
1200 h	1700

Cc1ccc(C)c(OCCCC(C)(C)C(=O)O)c1 [Gemfibrozil]
Details	concentration in plasma [ng/mL]
[8]	10700
[9]	7120
[10]	928
[11]	761
[12]	22700

O=C(O)C(F)(F)C(F)(F)C(F)(F)C(F)(F)C(F)(F)F [Perfluorohexanoic Acid]
Details	concentration in kidney [ng/g]	concentration in liver [ng/g]	concentration in plasma [ng/mL]
[13]	–	–	3100
[14]	76600	–	–
[15]	99400	–	–
[16]	85800	–	–
[17]	–	102000	–
[18]	1990	–	–
[19]	86000	–	–

ClC=C(Cl)Cl [trichloroethylene]
[20]
Details	concentration in expired air [ppm]
0.2505 h	6.43
0.4903 h	4.4
1.01 h	2.66
2.009 h	1.42
4.008 h	1.29
5.993 h	1.15
8.005 h	0.514
10.04 h	0.377
11.99 h	0.34
13.99 h	0.738
86 s	24.7

O=C(O)CCC(F)(F)C(F)(F)C(F)(F)C(F)(F)C(F)(F)C(F)(F)C(F)(F)F [Fluorotelomer acid 7+3]
Details	concentration in brain [ng/g]	concentration in kidney [ng/g]	concentration in liver [ng/g]	concentration in plasma [ng/mL]
[21]	–	–	1580	–
[22]	–	–	–	13.1
[24]	81.2	–	–	–
[25]	–	–	–	48.1
[26]	–	3110	–	–
[27]	–	435	–	–

concentration in plasma [ng/mL]
Details	0.5 h	3 h	5 min	9 h
[23]	–	807	11.6	–
[28]	470	–	–	2680

CC1CCCO1 (configuration not stated) [2-Methyltetrahydrofuran]
Details	concentration in brain [ng/mL]	concentration in plasma [ng/mL]
[29]	13800	–
[30]	12700	–
[31]	23700	–
[32]	–	186
[33]	111	–
[34]	–	312
[35]	1660	–
[36]	15800	–
[37]	7820	–
[38]	–	28500
[39]	–	48100
